Test results from ChEMBL document CHEMBL2384964, “Dual-acting histone deacetylase-topoisomerase I inhibitors” (Bioorg Med Chem Lett, 2013).
Activity calls are given as the source filed them. No cut-off for these calls is given here.

Tests used:
DU-145 = assay: Cytotoxicity against human DU145 cells assessed as inhibition of cell viability after 72 hrs by MTS assay; format: functional, cell-based; conditions: DU-145, 72 h
Summary of the method: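 DU-145 prostate carcinoma cells exposed to compound for 72 h; viability read by MTS assay. IC50 values are means of two experiments, each run in triplicate.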

[1] = molecular target: T1, DNA topoisomerase 1 (Homo sapiens) (UniProt P11387); assay: Inhibition of topoisomerase-1 (unknown origin) assessed as reduction of pBR322 plasmid DNA relaxation at 50 uM after 30 mins by agarose gel electrophoresis
T1 sequence (whole entry): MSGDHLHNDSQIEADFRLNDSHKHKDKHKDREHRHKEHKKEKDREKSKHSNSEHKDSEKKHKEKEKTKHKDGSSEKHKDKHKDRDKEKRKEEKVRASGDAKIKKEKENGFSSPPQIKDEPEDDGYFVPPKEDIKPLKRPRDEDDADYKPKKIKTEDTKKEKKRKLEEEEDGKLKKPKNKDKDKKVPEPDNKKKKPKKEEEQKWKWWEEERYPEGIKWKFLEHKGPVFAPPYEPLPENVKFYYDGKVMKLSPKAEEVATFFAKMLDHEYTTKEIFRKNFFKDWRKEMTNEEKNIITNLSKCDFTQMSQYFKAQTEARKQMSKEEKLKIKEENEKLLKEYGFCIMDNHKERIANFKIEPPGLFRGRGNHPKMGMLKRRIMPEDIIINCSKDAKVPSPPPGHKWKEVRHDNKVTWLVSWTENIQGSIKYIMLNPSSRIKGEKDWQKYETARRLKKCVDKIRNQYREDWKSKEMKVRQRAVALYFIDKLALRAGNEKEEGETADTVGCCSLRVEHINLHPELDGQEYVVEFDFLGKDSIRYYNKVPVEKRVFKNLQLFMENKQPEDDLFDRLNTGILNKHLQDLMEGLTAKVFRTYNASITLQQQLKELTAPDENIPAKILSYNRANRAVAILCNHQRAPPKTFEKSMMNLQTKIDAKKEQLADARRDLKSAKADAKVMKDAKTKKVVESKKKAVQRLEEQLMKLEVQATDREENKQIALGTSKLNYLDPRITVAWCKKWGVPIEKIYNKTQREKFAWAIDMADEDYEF
Summary of the method: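 Supercoiled pBR322 plasmid incubated with Topo I, test agents at 50 μM, SN-38 as positive control. Reactions stopped with SDS, run on agarose gel, DNA stained with a nucleic acid dye; relaxation judged by band migration.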

[2] = molecular target: T2, Histone deacetylase 8 (Homo sapiens) (UniProt Q9BY41); assay: Inhibition of HDAC8 in human HeLa cells using Fluor-de-Lys as substrate up to 10 uM after 15 mins by fluorescence assay; format: cell-based
T2 sequence (whole entry): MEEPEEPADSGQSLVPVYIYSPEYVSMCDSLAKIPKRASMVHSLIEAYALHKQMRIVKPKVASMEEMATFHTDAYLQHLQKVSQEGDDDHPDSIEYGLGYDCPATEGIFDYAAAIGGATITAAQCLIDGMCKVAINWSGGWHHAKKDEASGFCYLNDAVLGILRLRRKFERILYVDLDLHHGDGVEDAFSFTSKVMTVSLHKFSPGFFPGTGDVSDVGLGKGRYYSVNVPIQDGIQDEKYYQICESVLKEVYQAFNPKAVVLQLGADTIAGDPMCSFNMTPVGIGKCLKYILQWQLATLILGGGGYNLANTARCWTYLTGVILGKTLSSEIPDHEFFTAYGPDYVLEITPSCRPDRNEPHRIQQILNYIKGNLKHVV
Summary of the method: (§1)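 Run by a contract testing laboratory, duplicate wells at each concentration; values reported with standard error.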

[3] = molecular target: T3, Protein deacetylase HDAC6 (Homo sapiens, UniProt Q9UBN7); assay: Inhibition of HDAC6 in human HeLa cells using Fluor-de-Lys as substrate after 15 mins by fluorescence assay; format: cell-based
T3 sequence (Q9UBN7 whole entry): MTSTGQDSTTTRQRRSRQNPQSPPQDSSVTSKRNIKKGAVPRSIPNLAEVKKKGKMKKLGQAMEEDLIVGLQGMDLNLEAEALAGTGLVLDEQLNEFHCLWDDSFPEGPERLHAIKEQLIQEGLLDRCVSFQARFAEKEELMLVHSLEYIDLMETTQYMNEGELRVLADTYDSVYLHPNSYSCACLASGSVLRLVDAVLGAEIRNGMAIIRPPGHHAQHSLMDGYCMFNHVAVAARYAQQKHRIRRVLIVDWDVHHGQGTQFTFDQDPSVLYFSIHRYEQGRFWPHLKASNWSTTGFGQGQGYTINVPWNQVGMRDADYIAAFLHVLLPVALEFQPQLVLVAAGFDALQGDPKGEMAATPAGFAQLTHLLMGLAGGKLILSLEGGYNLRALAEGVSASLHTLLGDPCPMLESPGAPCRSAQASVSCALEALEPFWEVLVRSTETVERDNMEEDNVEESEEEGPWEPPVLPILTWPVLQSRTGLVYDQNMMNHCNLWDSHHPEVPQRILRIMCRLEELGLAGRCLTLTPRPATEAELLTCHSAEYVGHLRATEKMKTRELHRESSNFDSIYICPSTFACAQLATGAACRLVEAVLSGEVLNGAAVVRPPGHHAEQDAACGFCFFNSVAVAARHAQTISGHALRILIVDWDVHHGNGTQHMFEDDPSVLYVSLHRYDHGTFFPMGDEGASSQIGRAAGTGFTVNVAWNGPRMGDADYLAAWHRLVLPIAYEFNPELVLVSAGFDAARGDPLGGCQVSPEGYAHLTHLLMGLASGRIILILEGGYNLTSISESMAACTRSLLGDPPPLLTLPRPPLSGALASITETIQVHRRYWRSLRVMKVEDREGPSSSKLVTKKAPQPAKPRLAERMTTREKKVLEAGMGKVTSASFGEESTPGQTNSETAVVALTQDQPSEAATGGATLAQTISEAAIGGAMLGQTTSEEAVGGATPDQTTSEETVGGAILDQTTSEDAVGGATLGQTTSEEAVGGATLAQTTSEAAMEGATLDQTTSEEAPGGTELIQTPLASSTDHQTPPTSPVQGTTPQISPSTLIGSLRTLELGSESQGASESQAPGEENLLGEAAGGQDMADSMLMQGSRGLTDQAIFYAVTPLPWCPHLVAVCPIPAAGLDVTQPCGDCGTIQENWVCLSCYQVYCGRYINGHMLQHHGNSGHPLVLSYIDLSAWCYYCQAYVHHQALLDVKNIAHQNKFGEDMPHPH

Histone deacetylase 1 [4] = molecular target: T4, Histone deacetylase 1 (Homo sapiens, UniProt Q13547); assay: Inhibition of HDAC1 in human HeLa cells using Fluor-de-Lys as substrate after 15 mins by fluorescence assay; format: cell-based
Histone deacetylase = assay: Inhibition of HDAC in human HeLa cells using Fluor-de-Lys as substrate after 15 mins by fluorescence assay; format: cell-based
[5] = molecular target: T5, Histone deacetylase (Homo sapiens) (UniProt Q13547+O15379+Q9UBN7+Q92769+Q9UQL6+Q8WUI4+Q9BY41+Q96DB2+P56524+Q9UKV0+Q969S8); assay: Inhibition of HDAC in human DU145 cells assessed as upregulation of p21waf1 expression after 24 hrs by Western blot analysis; format: cell-based; conditions: DU-145
Summary of the method: (§2)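 DU-145 cells treated for 24 h at 2.5 and 5.0 μM (SAHA, conjugates) or 0.1 and 0.5 μM (SN-38); lysates immunoblotted for p21waf1, with actin as loading control.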

Histone deacetylase 8 = molecular target: T6, Histone deacetylase 8 (Homo sapiens, UniProt Q9BY41); assay: Inhibition of HDAC8 in human HeLa cells using Fluor-de-Lys as substrate after 15 mins by fluorescence assay; format: cell-based
T6 sequence (Q9BY41 whole entry): T2 sequence (whole entry)

[6] = molecular target: T5, Histone deacetylase (Homo sapiens); assay: Inhibition of HDAC in human DU145 cells assessed as upregulation of p21waf1 expression at 0.1 to 0.5 uM after 24 hrs by Western blot analysis; format: cell-based; conditions: DU-145; summary of the method: as §2
[7] = molecular target: T5, Histone deacetylase (Homo sapiens); assay: Inhibition of HDAC in human HeLa cells using Fluor-de-Lys as substrate up to 10 uM after 15 mins by fluorescence assay; format: cell-based
Summary of the method: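 Enzyme source is HeLa cell nuclear extract with a fluorogenic substrate; fluorescence read near 460 nm. Compound-only wells without enzyme give background (camptothecin emits at 434 nm), which is subtracted. Each value from three independent experiments.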

Histone deacetylase 1 [8] = molecular target: T4, Histone deacetylase 1; assay: Inhibition of HDAC1 in human HeLa cells using Fluor-de-Lys as substrate up to 10 uM after 15 mins by fluorescence assay; format: cell-based; summary of the method: as §1

T4 sequence (Q13547 whole entry): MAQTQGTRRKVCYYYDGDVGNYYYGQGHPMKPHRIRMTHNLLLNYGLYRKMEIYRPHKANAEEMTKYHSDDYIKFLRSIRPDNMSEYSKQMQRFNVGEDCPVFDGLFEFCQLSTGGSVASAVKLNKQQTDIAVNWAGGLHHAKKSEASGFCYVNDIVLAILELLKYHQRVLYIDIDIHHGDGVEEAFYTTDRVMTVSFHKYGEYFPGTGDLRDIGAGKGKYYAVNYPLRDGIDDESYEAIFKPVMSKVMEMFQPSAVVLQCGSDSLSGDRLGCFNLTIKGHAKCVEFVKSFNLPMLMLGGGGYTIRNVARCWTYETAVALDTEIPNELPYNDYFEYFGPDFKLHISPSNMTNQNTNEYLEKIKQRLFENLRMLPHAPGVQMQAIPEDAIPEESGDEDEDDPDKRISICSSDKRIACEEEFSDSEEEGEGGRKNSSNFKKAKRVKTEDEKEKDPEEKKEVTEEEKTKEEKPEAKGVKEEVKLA

**Q.** Which results are given for `CC[C@@]1(O)C(=O)OCc2c1cc1n(c2=O)Cc2cc3cc(OCc4cn(CCCCC(=O)NO)nn4)ccc3nc2-1`?
**A.** IC50 (DU-145): 2500 nM; Topo I inhibition (active/inactive) [1]: Active; inhibition [2]: inactive; IC50 [3]: 260 nM; IC50 (Histone deacetylase 1 [4]): 116 nM; IC50 (Histone deacetylase): 144.5 nM

**Q.** What does the source list for `CC[C@@]1(O)C(=O)OCc2c1cc1n(c2=O)Cc2cc3cc(OCc4cn(CCCCCC(=O)NO)nn4)ccc3nc2-1`?
**A.** inhibition [5]: Dose-dependent effect; IC50 (DU-145): 1950 nM; Topo I inhibition (active/inactive) [1]: Active; IC50 (Histone deacetylase): 112.2 nM

**Q.** With `CCc1c2c(nc3ccc(OCc4cn(CCCCCCCC(=O)NO)nn4)cc13)-c1cc3c(c(=O)n1C2)COC(=O)[C@]3(O)CC` as the molecule, how does the IC50 (DU-145) read?
**A.** The IC50 was 3510 nM.

**Q.** And the “Topo I inhibition (active/inactive)” value [1]?
**A.** The value was “Active”.

**Q.** And the IC50 (Histone deacetylase 8)?
**A.** The IC50 was 2600 nM.

**Q.** And the IC50 [3]?
**A.** The IC50 was 75 nM.

**Q.** And the IC50 (Histone deacetylase 1 [4])?
**A.** The IC50 was 369 nM.

**Q.** And the IC50 (Histone deacetylase)?
**A.** The IC50 was 212.3 nM.

**Q.** Which results are given for `CCc1c2c(nc3ccc(O)cc13)-c1cc3c(c(=O)n1C2)COC(=O)[C@]3(O)CC` [7-ETHYL-10-HYDROXYCAMPTOTHECIN]?
**A.** inhibition [6]: Active; IC50 (DU-145): 110 nM; inhibition [7]: inactive

**Q.** Which IC50 (DU-145) does the source give for `CCc1c2c(nc3ccc(OCc4cn(CCCC(=O)NO)nn4)cc13)-c1cc3c(c(=O)n1C2)COC(=O)[C@]3(O)CC` here?
**A.** The IC50 was 6270 nM.

**Q.** And the “Topo I inhibition (active/inactive)” value [1]?
**A.** Its value is “Active”.

**Q.** And the inhibition (Histone deacetylase 1 [8])?
**A.** Its inhibition is “inactive”.

**Q.** And the inhibition [7]?
**A.** Its inhibition is “inactive”.

**Q.** And the IC50 (Histone deacetylase 8)?
**A.** The IC50 was 1730 nM.

**Q.** What about the IC50 [3] of the same molecule?
**A.** Its IC50 is 85 nM.

**Q.** For `CCc1c2c(nc3ccc(OCc4cn(CCCCC(=O)NO)nn4)cc13)-c1cc3c(c(=O)n1C2)COC(=O)[C@]3(O)CC`, which IC50 (DU-145) is on record?
**A.** Its IC50 is 4250 nM.

**Q.** What about the “Topo I inhibition (active/inactive)” value [1] of the same molecule?
**A.** The value was “Active”.

**Q.** What about the IC50 (Histone deacetylase) of the same molecule?
**A.** Its IC50 is 155.4 nM.

**Q.** For `CCc1c2c(nc3ccc(OCc4cn(CCCCCCC(=O)NO)nn4)cc13)-c1cc3c(c(=O)n1C2)COC(=O)[C@]3(O)CC`, which IC50 (DU-145) is on record?
**A.** The IC50 was 3110 nM.

**Q.** And the “Topo I inhibition (active/inactive)” value [1]?
**A.** The value was “Active”.

**Q.** And the inhibition [2]?
**A.** The inhibition was “inactive”.

**Q.** And the IC50 [3]?
**A.** Its IC50 is 36 nM.

**Q.** What about the IC50 (Histone deacetylase 1 [4]) of the same molecule?
**A.** The IC50 was 50 nM.

**Q.** What about the IC50 (Histone deacetylase) of the same molecule?
**A.** Its IC50 is 64.65 nM.

**Q.** How did the inhibition [5] turn out when `CCc1c2c(nc3ccc(OCc4cn(CCCCCC(=O)NO)nn4)cc13)-c1cc3c(c(=O)n1C2)COC(=O)[C@]3(O)CC` was run?
**A.** The inhibition was “Dose-dependent effect”.

**Q.** And the IC50 (DU-145)?
**A.** Its IC50 is 2050 nM.

**Q.** What about the “Topo I inhibition (active/inactive)” value [1] of the same molecule?
**A.** Its value is “Active”.

**Q.** What about the inhibition [2] of the same molecule?
**A.** Its inhibition is “inactive”.

**Q.** What about the IC50 [3] of the same molecule?
**A.** The IC50 was 42 nM.

**Q.** What about the IC50 (Histone deacetylase 1 [4]) of the same molecule?
**A.** The IC50 was 129 nM.

**Q.** And the IC50 (Histone deacetylase)?
**A.** The IC50 was 120.7 nM.

**Q.** Which IC50 (DU-145) does the source give for `CC[C@@]1(O)C(=O)OCc2c1cc1n(c2=O)Cc2cc3cc(OCc4cn(CCCCCCC(=O)NO)nn4)ccc3nc2-1` here?
**A.** Its IC50 is 2030 nM.

**Q.** What about the “Topo I inhibition (active/inactive)” value [1] of the same molecule?
**A.** Its value is “Active”.

**Q.** And the IC50 (Histone deacetylase 8)?
**A.** The IC50 was 1050 nM.

**Q.** What about the IC50 [3] of the same molecule?
**A.** The IC50 was 81 nM.

**Q.** What about the IC50 (Histone deacetylase 1 [4]) of the same molecule?
**A.** Its IC50 is 37 nM.

**Q.** And the IC50 (Histone deacetylase)?
**A.** The IC50 was 56.2 nM.
